One may read the ILS as the gain in survival time of treated over control animals, in per cent. Read a high ILS as much gain in survival.

Among the data in ChEMBL document CHEMBL1121956, “Potential antitumor agents. 37. Organophosphorus derivatives of 9-anilinoacridine” (1982) are IC50, ILS and Log K values, retold here.

The subject of one test is L1210. Kind of test: Concentration for inhibiting the growth of L1210 cells by 50% over 3 days was determined. It counts as functional. Particulars: Mus musculus, L1210, 72 h; read-out: ID50 (the source's name).
Test [1] has as its system P388. Nature of the test: Percentage increase in life span was measured for P-388 cells […] after intraperitoneal administration of a dose of 66 mg/kg. The test is classed as functional. Particulars: Mus musculus, P388, ip. Put shortly:
(§1)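 Mice received 10⁶ P-388 leukemia cells ip. Drug in 0.1 mL of 30% aqueous ethanol was injected ip on days 1, 5 and 9. Doses ran from a toxic level downward at 0.67-fold intervals, with 6 mice per group and 20–30 controls. The percentage increase in mean survival time over controls was taken at the optimal dose. ILS below 20% was treated as nonsignificant.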

For test [2], the system named is P388. Nature of the test: Concentration for inhibiting the growth of P-388 cells by 50% over 3 days was determined. The test is classed as functional. Particulars: Mus musculus, P388, 72 h; read-out: ID50 (the source's name). A digest of the protocol:
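Cytotoxicity was measured against cultured murine leukemia cells, P-388 and L1210, over 3 days of continuous drug exposure. Culture and drug-addition conditions follow an earlier report. The value is the drug concentration that inhibits growth by 50% over the 3 days.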

For a further test, the system named is Nucleic Acid. Kind of test: […] association constant for DNA binding to poly (dA.dT). It counts as nucleic-acid assay. A digest of the protocol:
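Association constant for binding to the synthetic polynucleotide poly(dA-dT). Measured by a method described in earlier work.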

For test [3], the system named is P388. Nature of the test: Percentage increase in life span was measured for P-388 cells […] after intraperitoneal administration of a dose of 65 mg/kg. The test is classed as functional. The settings on record: Mus musculus, P388, ip. Put shortly: as §1
The test system of test [4] is P388. Kind of test: Percentage increase in life span was measured for P-388 cells […] after intraperitoneal administration of a dose of 30 mg/kg. It counts as functional. The settings on record: Mus musculus, P388, ip. Put shortly: as §1
Test [5] has as its system P388. Nature of the test: Percentage increase in life span was measured for P-388 cells […] after intraperitoneal administration of a dose of 330 mg/kg. It counts as functional. Particulars: Mus musculus, P388, ip. A digest of the protocol: as §1
Test [6] concerns P388. Kind of test: Percentage increase in life span was measured for P-388 cells […] after intraperitoneal administration of a dose of 125 mg/kg. Particulars: Mus musculus, P388, ip. The test is classed as functional. A digest of the protocol:
as §1

In test [7] the test system is P388. Nature of the test: Percentage increase in life span was measured for P-388 cells […] after intraperitoneal administration of a dose of 50 mg/kg. The test is classed as functional. Particulars: Mus musculus, P388, ip. A digest of the protocol: as §1
Test [8] has as its system P388. Nature of the test: Percentage increase in life span was measured for P-388 cells […] after intraperitoneal administration of a dose of 33 mg/kg. The test is classed as functional. Particulars: Mus musculus, P388, ip. A digest of the protocol:
as §1

In test [9] the test system is P388. Nature of the test: animal or person. Particulars: Mus musculus, P388, ip.
Test [10] has as its system P388. Nature of the test: Percentage increase in life span was measured for P-388 cells […] after intraperitoneal administration of a dose of 250 mg/kg. The test is classed as functional. The settings on record: Mus musculus, P388, ip. Put shortly: as §1
The test system of test [11] is P388. Nature of the test: Percentage increase in life span was measured for P-388 cells […] after intraperitoneal administration of a dose of 8.9 mg/kg. It counts as functional. The settings on record: Mus musculus, P388, ip. Put shortly: as §1
The test system of test [12] is P388. Kind of test: Percentage increase in life span was measured for P-388 cells […] after intraperitoneal administration of a dose of 190 mg/kg. The settings on record: Mus musculus, P388, ip. It counts as functional. Put shortly: as §1
In test [13] the test system is P388. Kind of test: Percentage increase in life span was measured for P-388 cells […] after intraperitoneal administration of a dose of 150 mg/kg. It counts as functional. The settings on record: Mus musculus, P388, ip. Put shortly: as §1
The subject of test [14] is P388. Nature of the test: Percentage increase in life span was measured for P-388 cells […] after intraperitoneal administration of a dose of 110 mg/kg. It counts as functional. The settings on record: Mus musculus, P388, ip. Put shortly:
as §1

Regarding `CS(=O)(=O)Nc1cccc(Nc2c3ccccc3nc3ccccc23)c1`, the IC50 in the test on L1210 came to 110 nM; in the test on P388 [2], 90 nM. The molecule further had an increase in life span (ILS) at 66 mg/kg with P388 [1] of 53%.
`NP(=O)(O)Nc1ccc(Nc2c3ccccc3nc3ccccc23)cc1`: the figures for the IC50 with L1210 and in the test with P388 [2] were 1800 nM and 2800 nM, respectively. Also, the Log K in the test on Nucleic Acid came to 4.83.
Turning to `CP(C)(=O)Nc1ccc(Nc2c3ccccc3nc3ccccc23)cc1`, the values for the IC50 with L1210 and with P388 [2] were 1300 nM and 1000 nM, respectively. Besides, the ILS at 65 mg/kg with P388 [3] was 18%. This molecule also came in with a Log K in the test on Nucleic Acid of 6.81.
Consider `CC(=O)Nc1ccc(Nc2c3ccccc3nc3ccccc23)cc1`, for which the IC50 in the test with L1210 was determined as 100 nM; with P388 [2], 54 nM. In the test on P388 [4], this molecule gave an ILS at 30 mg/kg of 57%.
Take `CS(=O)(=O)Cc1ccc(Nc2c3ccccc3nc3ccccc23)cc1`: the IC50 was found to be 250 nM in the test on L1210 and 270 nM in the test on P388 [2]. Moreover, the Log K in the test with Nucleic Acid amounted to 5.76. For the same molecule, the increase in lifespan (ILS) at 330 mg/kg with P388 [5] is 49%.
As to `COP(=O)(Cc1ccc(Nc2c3ccccc3nc3ccccc23)cc1)OC`, the IC50 with L1210 is 670 nM; in the test with P388 [2], 1400 nM. This molecule registered a Log K in the test with Nucleic Acid of 5.67. The molecule also came in with an ILS at 125 mg/kg in the test on P388 [6] of 2%.
In turn, `CNP(=O)(NC)Nc1ccc(Nc2c3ccccc3nc3ccccc23)cc1` displayed an ILS at 50 mg/kg in the test on P388 [7] of 11%. For the same molecule, the IC50 came out at 2500 nM in the test on L1210 and 2000 nM in the test with P388 [2]. This molecule returned a Log K with Nucleic Acid of 6.84.
`COP(=O)(O)Nc1ccc(Nc2c3ccccc3nc3ccccc23)cc1`: the IC50 is 2000 nM in the test with L1210 and 4000 nM with P388 [2]. The molecule also returned a Log K with Nucleic Acid of 5.37.
For the molecule `O=P1(Nc2ccc(Nc3c4ccccc4nc4ccccc34)cc2)NCCCO1` (stereo unspecified), in the test on P388 [7], the ILS at 50 mg/kg worked out at 9%. For the same molecule, the IC50 in the test on L1210 stood at 800 nM; in the test with P388 [2], 450 nM. Besides, the Log K with Nucleic Acid stood at 6.58.
As for `COP(=O)(Nc1ccc(Nc2c3ccccc3nc3ccccc23)cc1)OC`, the IC50 came out at 15 nM with L1210 and 10 nM in the test on P388 [2]. This molecule also came in with an ILS at 33 mg/kg in the test on P388 [8] of 74%. In the test on Nucleic Acid, the Log K was 6.26.
As to `COC(=O)Nc1ccc(Nc2c3ccccc3nc3ccccc23)cc1`, the IC50 with L1210 stood at 60 nM; in the test on P388 [2] it was 26 nM. In the test with P388 [4], this molecule displayed an ILS at 30 mg/kg of 98%.
`O=P1(Nc2ccc(Nc3c4ccccc4nc4ccccc34)cc2)OCCCO1`: the figures for the IC50 in the test with L1210 and in the test on P388 [2] were 110 nM and 50 nM, respectively. The molecule further registered a Log K in the test on Nucleic Acid of 6.78. Besides, the ILS at 30 mg/kg in the test with P388 [4] is 47%.
For the molecule `COc1cc(NS(C)(=O)=O)ccc1Nc1c2ccccc2nc2ccccc12` [AMSACRINE], in the test with P388 [9], the increase in life span (ILS) at 13.3 mg/kg turned out to be 78%. In the test with Nucleic Acid, this molecule had a Log K of 5.57. In addition, the IC50 with P388 [2] was found to be 30 nM.
In the test on P388 [10], `COP(=O)(Nc1cccc(Nc2c3ccccc3nc3ccccc23)c1)OC` displayed an increase in lifespan (ILS) at 250 mg/kg of 34%. Besides, the IC50 with L1210 came to 1800 nM; in the test with P388 [2], 1400 nM. The molecule further had a Log K in the test with Nucleic Acid of 5.66.
As to `CNC(=O)Nc1ccc(Nc2c3ccccc3nc3ccccc23)cc1`, the IC50 amounted to 100 nM in the test with L1210 and 86 nM in the test on P388 [2]. Moreover, the ILS at 30 mg/kg in the test with P388 [4] amounted to 53%.
Regarding `COc1cc(NP(=O)(OC)OC)ccc1Nc1c2ccccc2nc2ccccc12`, the IC50 in the test on L1210 came to 70 nM; with P388 [2] it was 36 nM. In the test on Nucleic Acid, the Log K was determined as 5.64. In the test with P388 [11], the increase in life span (ILS) at 8.9 mg/kg stood at 67%.
`CN(C)P(=O)(Nc1ccc(Nc2c3ccccc3nc3ccccc23)cc1)N(C)C` had an ILS at 50 mg/kg in the test on P388 [7] of 29%. Further, the values for the IC50 in the test on L1210 and in the test with P388 [2] were 1500 nM and 1300 nM, respectively. Besides, in the test on Nucleic Acid, the Log K was 6.08.
With `COP(=O)(NC(=O)c1ccc(Nc2c3ccccc3nc3ccccc23)cc1)OC`, the IC50 in the test with L1210 was over 35 nM; in the test with P388 [2], 4800 nM. In the test with Nucleic Acid, this molecule yielded a Log K of 5.56. This molecule registered an ILS at 190 mg/kg in the test with P388 [12] of 12%.
As for `CS(=O)(=O)Nc1ccc(Nc2c3ccccc3nc3ccccc23)cc1`, the IC50 was determined as 35 nM in the test on L1210 and 40 nM in the test on P388 [2]. The molecule further registered an ILS at 150 mg/kg with P388 [13] of 93%.
For the molecule `O=P1(Nc2ccc(Nc3c4ccccc4nc4ccccc34)cc2)OCCO1`, the IC50 with L1210 amounted to 180 nM; in the test with P388 [2], 110 nM. This molecule yielded a Log K with Nucleic Acid of 6.52. Further, the ILS at 30 mg/kg in the test on P388 [4] worked out at 54%.
With `CCOP(=O)(Nc1ccc(Nc2c3ccccc3nc3ccccc23)cc1)OCC`, the IC50 with L1210 came out at 230 nM; in the test with P388 [2], 200 nM. For the same molecule, the Log K in the test on Nucleic Acid was 6.47. For the same molecule, the ILS at 110 mg/kg in the test with P388 [14] worked out at 28%.
